SENP1 inh = human SENP1 catalytic domain inhibitors, primary screen, biochemical, FRET, uHTS | Sentrin-specific protease 1 (Homo sapiens), Q9P0U3 | recombinant SENP1 catalytic domain, CyPet-SUMO1-YPet FRET cleavage | inhibition, % at 10 µM | hit rate 0.21% among 360,000;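 active = inhibition at least 30% at 10 µM, raw YFP signal under a set limit, fluorescence ratio 0.5 to 1.5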;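 also: 0% = enzyme with DMSO and 100% = no enzyme wells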
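Material – human SENP1 catalytic domain · Input – SENP1 enzyme, 20 pM final · Compound dosing – single concentration of 10 µM compound, 0.5% DMSO final · Timing – enzyme reaction for 50 min at room temperature, dark · Measured by – FRET fluorescence in CFP and YFP emission channels · Control set – no-enzyme wells low, DMSO-plus-enzyme wells high control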
Platelet DG rel = inhibitors of platelet dense granule secretion, primary screen, cell-based, MLPCN, human platelets; human platelet-rich plasma, SFLLRN dense granule ATP release, luminescence; inhibition, %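 (compounds screened at 7.5 µM in platelet-rich plasma)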; hit rate 0.22% among 300,000; AID 1663, 2009;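 active = mean replicate score, as percent of positive control, at or above 50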
SENP8 block-1 = SENP8 protease inhibitors, primary screen, biochemical, luminescence; AID 2540, 2010; purified SENP8, Z-RLRGG-aminoluciferin cleavage; Sentrin-specific protease 8 (Homo sapiens), Q96LD8; inhibition, % at 10 µM; hit rate 1.2% among 330,000; in the data active = inhibition above about 50%
SENP6 block = SENP6 protease inhibitors, primary screen, biochemical, luminescence, uHTS. inhibition, % at 10 µM. Recombinant SENP6 catalytic domain, aminoluciferin luminescence. Sentrin-specific protease 6 (Homo sapiens), Q9GZR1. hit rate 1.8% among 330,000;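 active = inhibition above about 50% at the single tested dose, limit read from the data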;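 also: plate controls were DMSO wells with enzyme for no effect and DMSO wells lacking enzyme for full effect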
SENP8 block-2 = human SENP8 protease inhibitors, primary screen, biochemical, fluorescence, Nedd8 protein substrate, uHTS; Sentrin-specific protease 8 (Homo sapiens), Q96LD8; recombinant SENP8; inhibition, % at 20 µM; hit rate 0.64% among 360,000; AID 602440, 2012; in the data active = inhibition mostly above about 40%, no sharp cut-off; inactive = mostly below about 27%
SENP7 block = SENP7 protease inhibitors, primary screen, biochemical, luminescence, uHTS; recombinant SENP7, Z-RLRGG-aminoluciferin luminescence, 40 min; hit rate 1.5% among 330,000; inhibition, % at 5 µM;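 active = inhibition above about 50% at the single test dose, limit read from the data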;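 also: plate controls were DMSO with enzyme for no effect and no enzyme buffer wells for full effect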
Target sequence (Q9BQF6 706-1050 limits assumed): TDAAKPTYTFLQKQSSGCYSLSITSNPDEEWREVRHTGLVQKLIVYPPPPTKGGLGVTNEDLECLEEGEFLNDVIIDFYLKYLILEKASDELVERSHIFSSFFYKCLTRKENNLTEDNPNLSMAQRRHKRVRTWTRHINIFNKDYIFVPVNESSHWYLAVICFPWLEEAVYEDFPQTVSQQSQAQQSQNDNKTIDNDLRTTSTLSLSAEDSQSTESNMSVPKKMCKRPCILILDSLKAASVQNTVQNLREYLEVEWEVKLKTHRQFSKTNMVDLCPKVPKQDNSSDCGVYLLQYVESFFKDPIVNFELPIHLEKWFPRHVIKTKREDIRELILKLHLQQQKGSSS
SENP8 conf = SENP8 protease inhibitors, retest, confirmation, biochemical, luminescence, single concentration; shares compounds with SENP7 block; Recombinant SENP8, Z-RLRGG-aminoluciferin luminescence, 60 min; inhibition, % at 12.5 µM; hit rate 40% among 6,200; AID 488912, 2010;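 active = mean inhibition across replicates above about 50%, limit read from the data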
SENP6 confirm = SENP6 protease inhibitors, confirmation, biochemical, luminescence, single concentration | recombinant SENP6, Z-RLRGG-aminoluciferin luminescence | shares compounds with SENP7 block | hit rate 58% among 6,200 | inhibition, % at 12.5 µM | AID 488915, 2010
SENP7 conf = SENP7 protease inhibitors, retest, confirmation, biochemical, luminescence, single concentration; shares compounds with SENP7 block; recombinant SENP7, Z-RLRGG-aminoluciferin luminescence, 40 min; inhibition, % at 12.5 µM; hit rate 69% among 6,200
Casp3 SENP sel = caspase-3 protease inhibitors, confirmation, selectivity assay for SENP inhibitor project, biochemical, single concentration | shares compounds with SENP7 block | purified caspase-3, Z-DEVD-aminoluciferin luminescence, 60 min | inhibition, % at 12.5 µM | hit rate 60% among 6,200;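 active = mean inhibition above about 50%, limit read from the data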;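 also: plate controls were enzyme with DMSO for no effect and wells without caspase-3 for full effect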
Target sequence (P42574 28-227 limits assumed): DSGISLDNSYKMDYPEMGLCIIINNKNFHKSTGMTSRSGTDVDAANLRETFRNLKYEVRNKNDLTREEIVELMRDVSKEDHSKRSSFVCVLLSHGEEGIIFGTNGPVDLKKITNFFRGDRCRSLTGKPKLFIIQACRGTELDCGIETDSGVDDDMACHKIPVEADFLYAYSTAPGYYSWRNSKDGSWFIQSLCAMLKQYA
Luc interf = interferes with luciferase luminescence in SENP counter-screen; inhibition, % at 12.5 µM; hit rate 39% among 6,200; shares compounds with SENP7 block; Pre-incubated SENP8/Z-RLRGG-aminoluciferin, luciferase luminescence interference;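 active = mean inhibition above about 50% when retested at one dose, limit read from the data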;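 also: plate controls were DMSO wells with completed reaction for no effect and substrate without enzyme for full effect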
Active calls of the source: *. Most compounds without a hit are left out; they make up all but 2.6% or so of the library.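 The calls were made as follows, unless noted: active = mean inhibition above about 50% in the one-dose retest (limit read from the data); inactive = the rest.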

Cc1c(OCC(=O)N(C)c2ccccc2)ccc2c3c(c(=O)oc12)CCC3 was read as SENP1 inh -2, Platelet DG rel 6, SENP8 block-1 0, SENP6 block -24, SENP8 block-2 -36 and SENP7 block -4.
For O=C(/C=C/c1cccs1)N1CCN(c2ccccc2F)CC1 the results were SENP1 inh 1, Platelet DG rel 24, SENP8 block-1 0, SENP6 block -7, SENP8 block-2 7 and SENP7 block 6.
Screening CC1(C)Cc2c(sc(NC(=O)Nc3ccccc3)c2C(N)=O)CO1 returned SENP1 inh -17, Platelet DG rel 12, SENP8 block-1 56*, SENP6 block 68*, SENP8 block-2 -84, SENP7 block 53*, SENP8 conf -3, SENP6 confirm 52*, SENP7 conf 80*, Casp3 SENP sel 52* and Luc interf 33.
`O=C(Nc1nc(-c2ccc3c(c2)OCO3)cs1)C1COc2ccccc2O1` (centres undefined) gave SENP1 inh -3, Platelet DG rel -12, SENP8 block-1 -6, SENP6 block -23, SENP8 block-2 5 and SENP7 block -14.
Screening COc1ccc2c(c1)C(=O)N(c1ccccc1)C(=O)C2 returned SENP1 inh 40, Platelet DG rel -4, SENP8 block-1 4, SENP6 block -2, SENP8 block-2 5 and SENP7 block 14.
Screening Cc1oc2c(c1C(=O)O)C(=O)c1ccccc1C2=O returned SENP1 inh 18, Platelet DG rel 1, SENP8 block-1 30, SENP6 block 63*, SENP8 block-2 45*, SENP7 block 18, SENP8 conf 12, SENP6 confirm 52*, SENP7 conf 30, Casp3 SENP sel 51* and Luc interf 18.
O=C(Nc1cccc(Oc2ccc(C(=O)O)c(C(=O)O)c2)c1)c1ccc(-c2ccccc2)cc1 was read as SENP1 inh 3, Platelet DG rel 11, SENP8 block-1 44, SENP6 block 72*, SENP8 block-2 7, SENP7 block 2, SENP8 conf 51*, SENP6 confirm 39, SENP7 conf 64*, Casp3 SENP sel 50* and Luc interf 68*.
Screening CCc1cc(=O)oc2c3c(cc(OCC(=O)NCc4ccncc4)c12)OC(C)(C)CC3 returned SENP1 inh 0, Platelet DG rel -1, SENP8 block-1 9, SENP6 block 52*, SENP8 block-2 -206, SENP7 block -3, SENP8 conf 9, SENP6 confirm 7, SENP7 conf 1, Casp3 SENP sel -2 and Luc interf -4.
For COc1ccc2oc(C(=O)NCCc3ccccc3)c(C)c2c1 the results were SENP1 inh -15, Platelet DG rel 1, SENP8 block-1 84*, SENP6 block 90*, SENP8 block-2 -201, SENP7 block 88*, SENP8 conf 93*, SENP6 confirm 92*, SENP7 conf 100*, Casp3 SENP sel 86* and Luc interf 72*.
Screening Cc1ccccc1N1CCN(C2CCCN(C(=O)c3ccsc3)C2)CC1 (centres undefined) returned SENP1 inh 1, Platelet DG rel -3, SENP8 block-1 3, SENP6 block 1, SENP8 block-2 8 and SENP7 block -1.
`c1coc(CNc2c3c(nc4ncnn24)CCCC3)c1` gave SENP1 inh -1, Platelet DG rel 0, SENP8 block-1 1, SENP6 block -19, SENP8 block-2 -1 and SENP7 block 1.
For Cc1ccc(Cn2ccc(-c3cnc(-c4ccccc4)s3)n2)cc1 the results were SENP1 inh 1, Platelet DG rel -8, SENP8 block-1 6, SENP6 block 51*, SENP8 block-2 -416, SENP7 block 33, SENP8 conf 18, SENP6 confirm 36, SENP7 conf 42, Casp3 SENP sel 18 and Luc interf 21.
`O=C1C2C3CC4C5C3C1C5C1(SCCS1)C42` (centres undefined) gave SENP1 inh 0 and SENP8 block-2 -3.
`Cc1nc(NC(=O)c2cc3ccccc3o2)sc1C` gave SENP1 inh -1, Platelet DG rel 7, SENP8 block-1 89*, SENP6 block 89*, SENP8 block-2 -27, SENP7 block 90*, SENP8 conf 71*, SENP6 confirm 91*, SENP7 conf 100*, Casp3 SENP sel 93* and Luc interf 33.
O=C(Nc1cccnc1)c1cc(-c2ccc(Cl)c(Cl)c2)on1 was read as SENP1 inh -1, Platelet DG rel 55*, SENP8 block-1 33, SENP6 block 55*, SENP8 block-2 12, SENP7 block 76*, SENP8 conf -1, SENP6 confirm 3, SENP7 conf 11, Casp3 SENP sel 22 and Luc interf 13.
Screening CCCC(=O)Nc1cccc(-c2nc3cc(C)c(C)cc3o2)c1 returned SENP1 inh -3, SENP8 block-1 23, SENP6 block 35, SENP8 block-2 -398, SENP7 block 91*, SENP8 conf 25, SENP6 confirm 23, SENP7 conf 28, Casp3 SENP sel 37 and Luc interf 54*.
